Molecules are shown by their SMILES. About 1,200 (50%) of roughly 2,400 compounds were called active. The set was probably picked from earlier hits. A selection follows. Unmarked numbers belong to inactive results.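 Rule for the calls: active = activation above the run cutoff, the mean activation over all tested wells plus 3 SD (cut at about 12% in these data); inactive = the rest.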

The nature of the assay: calcium rise in parental Ga16 cells – cell-based, fluorescence, CHO-Ga16 parental line, counter-screen for hTAAR1 agonist project (AID 651787). Conditions: Fluo-8 calcium fluorescence, at 3 µM, hits give high values, normalized to maximal ATP response, DMSO zero. Put shortly: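 Test system: CHO-Gα16 parental cells without hTAAR1 / Quantity: 750 cells per well / Detection: Fluo-8 calcium dye fluorescence, excitation 470-495 nm, emission 515-575 nm / Benchmarks: DMSO (0%) and EC100 ATP (100%) / Schedule: 17-24 h seeding, dye 75 min 37 °C, 30 min RT / Read-out basis: percent activation from max/basal fluorescence ratio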
In the case of `O=C1CCCC(O)=C1C=NCCc1ccccc1`, the activation was 5.18%. On to `O=C(NCCc1ccccc1)Oc1ccc(Cl)cc1`, for which the activation was 1.7%. Turning to `CCC(c1nnnn1Cc1ccco1)N(CCc1ccccc1)Cc1cc2ccc(OC)cc2[nH]c1=O` (stereo not drawn), the activation is 4.24%. Consider `Cc1cc(C)c2cc(C#N)c(N3CCNCC3)nc2c1`, for which the activation is -0.65%. As for `COc1cc(OC)cc(C(=O)N[C@H](C(=O)OCC(=O)NC(C)c2ccccc2)C(C)C)c1` (stereo partly drawn), the activation was 24.2% (active). For the compound `COc1ccc(C(=O)NC(=S)NNC(=O)c2c(-c3ccccc3)noc2C)cc1`, the activation was 68.8% (active). On to `CN(C(=O)CN(CCO)CC(=O)N(C)C(C)(C)Cc1ccccc1)C(C)(C)Cc1ccccc1`, for which the activation is 84.7% (active). Regarding `S=C(NCCc1ccccc1)N1CCn2cccc2C1c1ccncc1` (stereo not drawn), the activation is 12.7% (active). As for `Nc1cc(OC(=O)c2ccccc2Br)nn1S(=O)(=O)c1ccccc1`, the activation was 39.3% (active). Next, `COc1ccc(CC(N)c2csc(NC(=O)Cc3ccccc3)n2)cc1` (stereo not drawn): 15.8% (active). On to `COc1ccc(Cl)cc1C(=O)NNC(=S)NC(=O)/C=C/c1ccco1`, for which the activation was 83.3% (active). Next, `O=C(O)C1CC=CCC1C(=O)NCCc1ccccc1` (stereo not drawn): 0.16%. Next, `CCCC1CCC(=NNC(=S)NCCc2ccccc2)CC1` (stereo not drawn): 14.1% (active); `Cc1cccc(NC(=O)C(C)N2C(=O)C3C4CC(C(Br)C4Br)C3C2=O)c1` (stereo not drawn): 25.2% (active). Consider `Cc1ccc(Cl)cc1N1CCN(C(=O)c2cccc3c(=O)c(C)c(-c4ccccc4)oc23)CC1`, for which the activation was 78.9% (active). As for `Nc1nnn(CC(=O)N/N=C/c2ccccc2)n1`, the activation was -0.59%. `COc1cccc(N(CC(=O)N2CCc3ccccc3C2)S(C)(=O)=O)c1`: the activation is 1.72%. Regarding `O=C(Nc1ccccc1)Nc1nnc(COc2ccccc2F)s1`, the activation is 8.56%. `CSc1nc(N)c(C#N)c(-c2ccccc2Cl)c1C#N`: the activation was 54.2% (active). For `c1ccc(Nc2nc(N3CCOCC3)c3ccccc3n2)cc1`, the activation was 14.2% (active). Turning to `CCc1c(-c2ccccc2OC)ncn1CCc1ccccc1OC`, the activation is 5.18%. Under `NC[C@H](Cc1ccccc1)NCCc1cc(C(F)(F)F)cc(C(F)(F)F)c1` stands 21.6% (active).

Consider `Cc1ccc(O)c(NC(=S)NC(=O)COc2ccc(Br)cc2)c1`, for which the activation is 101% (active).

Source of the values: PubChem BioAssay AID651787 (The Scripps Research Institute Molecular Screening Center, 2012).
